Assay results from ChEMBL document CHEMBL1142407, “Angucyclinones from an Indonesian Streptomyces sp” (J Nat Prod, 2008).
The source made the active and inactive calls. No cut-off for these calls is given here.

Tests used:
Format in all cases: functional, organism-based
Bacillus subtilis = assay: Antibacterial activity against Bacillus subtilis at 20 to 120 ug/disk
Summary of the method: (§1)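 Agar diffusion test with compound loaded at 20 to 120 µg/disk. Read-out is a zone of growth inhibition of the test organism on agar. The same format covers bacteria (S. aureus, B. subtilis, E. coli, P. aeruginosa), the fungus Mucor miehei and the yeast Candida albicans.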

Pseudomonas aeruginosa = assay: Antibacterial activity against Pseudomonas aeruginosa at 20 to 120 ug/disk; summary of the method: as §1
Staphylococcus aureus = assay: Antibacterial activity against Staphylococcus aureus at 20 to 120 ug/disk; summary of the method: as §1
Escherichia coli = assay: Antibacterial activity against Escherichia coli at 20 to 120 ug/disk; summary of the method: as §1
Rhizomucor miehei = assay: Antifungal activity against Mucor miehei at 20 to 120 ug/disk; summary of the method: as §1
Candida albicans = assay: Antifungal activity against Candida albicans at 20 to 120 ug/disk; summary of the method: as §1
Trichomonas vaginalis = assay: Antiprotozoal activity against Trichomonas vaginalis

Compound	Activity (Bacillus subtilis)	Activity (Pseudomonas aeruginosa)	Activity (Staphylococcus aureus)	Activity (Escherichia coli)	Activity (Rhizomucor miehei)	Activity (Candida albicans)	Activity (Trichomonas vaginalis)
C[C@H]1CC(=O)c2c(ccc3c2C(=O)c2cccc(O)c2C3=O)[C@@H]1O	Active	Active					
C[C@@H]1CC(=O)C2=C(CC[C@]3(O)[C@H]2C(=O)c2cccc(O)c2[C@@H]3O)C1	inactive	inactive	inactive	inactive	inactive	inactive	inactive
C[C@@H]1CC(=O)C2=C(C[C@@H](O)[C@]3(O)[C@H]2C(=O)c2cccc(O)c2[C@@H]3O)[C@H]1O	inactive	inactive	inactive	inactive	inactive	inactive	inactive
CC1CC(=O)C2(O)C(O)(CCC34OC32C(=O)c2cccc(O)c2C4O)C1 (stereo not given)	inactive	inactive	inactive	inactive	inactive	inactive	
C[C@@H]1CC(=O)C2=C(C1)C1OC1[C@]1(O)[C@H]2C(=O)c2cccc(O)c2[C@@H]1O (stereo not given in full)	inactive	inactive	inactive	inactive	inactive	inactive	inactive
C[C@@H]1CC(=O)C2=C(C3OC3[C@]3(O)[C@H]2C(=O)c2cccc(O)c2[C@@H]3O)[C@H]1O (stereo not given in full)	inactive	inactive	inactive	inactive	inactive	inactive	inactive
C[C@@H]1CC(=O)c2c(ccc3c2C(=O)c2cccc(O)c2C3=O)C1	Active	Active					
C[C@@H]1CC(=O)C2=C(C1)C[C@@H](O)[C@]1(O)[C@H]2C(=O)c2cccc(O)c2[C@@H]1O	inactive	inactive	inactive	inactive	inactive	inactive	inactive
